A value given as a limit tells only on which side of the number the result lay.

In assay [1] the target is 5'-nucleotidase (Homo sapiens, UniProt P21589). Nature of the assay: Inhibition of soluble human CD73 incubated for 60 mins before addition of AMP and further incubated for 60 mins by colorimetric assay.
The target of assay [2] is T1, Ectonucleoside triphosphate diphosphohydrolase 3 (Homo sapiens, UniProt O75355).
T1 sequence (O75355 whole entry): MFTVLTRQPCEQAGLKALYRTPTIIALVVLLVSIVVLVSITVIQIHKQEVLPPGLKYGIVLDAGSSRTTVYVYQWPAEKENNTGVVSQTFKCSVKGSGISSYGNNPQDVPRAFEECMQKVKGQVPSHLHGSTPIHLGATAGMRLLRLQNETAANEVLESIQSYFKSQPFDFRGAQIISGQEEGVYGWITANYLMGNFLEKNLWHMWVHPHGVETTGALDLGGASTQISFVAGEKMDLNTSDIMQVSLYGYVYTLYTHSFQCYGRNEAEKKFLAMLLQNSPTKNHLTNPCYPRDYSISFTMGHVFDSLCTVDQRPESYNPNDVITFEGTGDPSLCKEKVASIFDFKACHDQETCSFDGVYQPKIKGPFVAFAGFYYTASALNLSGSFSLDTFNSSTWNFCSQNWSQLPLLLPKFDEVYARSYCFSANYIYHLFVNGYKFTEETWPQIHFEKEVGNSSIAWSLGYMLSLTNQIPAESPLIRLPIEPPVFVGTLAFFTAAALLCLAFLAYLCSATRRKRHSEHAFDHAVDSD
The assay can be described thus: Inhibition of human NTPDase-3 expressed in CHO-K1 cells in presence of DNA/LTX mixture. In kind it is cell-based. The essentials:
(§1)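 CHO-K1 cells transfected overnight (Lipofectamine LTX) with NTPDase2, 3 or 8 plasmid, then harvested into HEPES pH 7.4 buffer. 10,000 cells/well, 2% DMSO, 16-point 1:3 compound dilutions (final 10–0 μM), 1 h preincubation at 37 °C. ATP added at 25 (NTPDase2), 15 (NTPDase3) or 30 μM (NTPDase8), 50 min at 37 °C. Phosphate read with PiColorLock Gold at 620 nm.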

The target of assay [3] is T2, Ectonucleoside triphosphate diphosphohydrolase 2 (Homo sapiens, UniProt Q9Y5L3).
T2 sequence (Q9Y5L3 whole entry): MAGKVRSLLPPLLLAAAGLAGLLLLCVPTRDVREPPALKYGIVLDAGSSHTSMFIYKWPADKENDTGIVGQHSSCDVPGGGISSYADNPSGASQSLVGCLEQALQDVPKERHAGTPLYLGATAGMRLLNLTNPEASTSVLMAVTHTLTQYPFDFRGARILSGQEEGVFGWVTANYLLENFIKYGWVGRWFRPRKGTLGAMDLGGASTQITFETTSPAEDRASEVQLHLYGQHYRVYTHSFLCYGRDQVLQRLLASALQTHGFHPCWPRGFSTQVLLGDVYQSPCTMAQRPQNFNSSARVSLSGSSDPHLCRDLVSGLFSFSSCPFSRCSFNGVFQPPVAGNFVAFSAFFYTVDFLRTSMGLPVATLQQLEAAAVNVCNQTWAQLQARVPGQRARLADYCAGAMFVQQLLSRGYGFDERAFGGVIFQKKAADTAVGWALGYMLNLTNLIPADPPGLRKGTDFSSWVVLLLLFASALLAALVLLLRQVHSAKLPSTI
The assay can be described thus: Inhibition of human NTPDase-2 expressed in CHO-K1 cells in presence of DNA/LTX mixture. Type of assay: cell-based. The essentials:
as §1

Sequence of 5'-nucleotidase (P21589 whole entry): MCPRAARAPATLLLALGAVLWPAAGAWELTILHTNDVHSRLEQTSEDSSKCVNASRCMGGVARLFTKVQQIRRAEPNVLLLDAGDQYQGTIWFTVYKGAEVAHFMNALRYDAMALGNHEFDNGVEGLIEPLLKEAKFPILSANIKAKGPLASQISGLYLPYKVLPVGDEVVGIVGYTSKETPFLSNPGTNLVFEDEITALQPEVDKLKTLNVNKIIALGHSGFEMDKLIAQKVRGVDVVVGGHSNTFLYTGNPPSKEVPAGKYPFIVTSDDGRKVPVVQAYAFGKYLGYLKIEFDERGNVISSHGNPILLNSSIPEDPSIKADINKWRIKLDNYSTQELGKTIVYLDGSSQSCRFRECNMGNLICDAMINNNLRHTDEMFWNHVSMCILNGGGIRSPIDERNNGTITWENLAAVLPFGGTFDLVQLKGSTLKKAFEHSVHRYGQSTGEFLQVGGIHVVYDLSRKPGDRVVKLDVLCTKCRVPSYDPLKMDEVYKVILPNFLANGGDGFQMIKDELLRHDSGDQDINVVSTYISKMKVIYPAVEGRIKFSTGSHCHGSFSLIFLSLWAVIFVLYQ

By IC50 is commonly meant the point on the concentration scale where inhibition reaches its midpoint. As for `O=P(O)(O)COC[C@H]1O[C@@H](n2ncc3c(NC4CCCC4)nc(Cl)nc32)[C@H](O)[C@@H]1O`, the values for the IC50 in assay [1], in assay [2] and in assay [3] were 0.86 nM, above 10 µM and above 10 µM, respectively.
